aDG glyco up – activators of alpha-DG glycosylation, primary screen, uHTS, Pro5-aDG cells, AlphaScreen | alpha-DG glycosylation AlphaScreen (IIH6); 0% Pro5, 100% B10-LARGE cell signal | activation, % at 10 µM | actives 0.22% (n = 360,000) | AID 624168, 2012;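 active = activation of at least 8% versus controls, or a plate z-score of at least 8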;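 also: Pro5 are CHO cells carrying HIG-tagged alpha-DG that lacks glycosylation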
ADAM10 inh – human ADAM10 inhibitors, primary screen, biochemical, QFRET, HTS; actives 0.62% (n = 370,000); recombinant ADAM10, EDANS/DABCYL FRET peptide cleavage, 3 h; AID 720582, 2013; inhibition, % at 7 µM; Disintegrin and metalloproteinase domain-containing protein 10 (Homo sapiens), O14672;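 active = inhibition above a per-campaign cutoff equal to the mean of compounds falling between control-based bounds plus 3 SD, cut at about 20% in these data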
ADAM17 inh – ADAM17 inhibitors, primary screen, biochemical, QFRET | recombinant ADAM17, EDANS/DABCYL FRET peptide cleavage | inhibition, % at 6.95 µM | actives 0.83% (n = 370,000) | AID 720648, 2013;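 active = inhibition above the mean of compounds lying between control limits plus 3 SD, set per campaign, cut at about 8.5% in these data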
Target sequence (P78536 215-824 limits assumed): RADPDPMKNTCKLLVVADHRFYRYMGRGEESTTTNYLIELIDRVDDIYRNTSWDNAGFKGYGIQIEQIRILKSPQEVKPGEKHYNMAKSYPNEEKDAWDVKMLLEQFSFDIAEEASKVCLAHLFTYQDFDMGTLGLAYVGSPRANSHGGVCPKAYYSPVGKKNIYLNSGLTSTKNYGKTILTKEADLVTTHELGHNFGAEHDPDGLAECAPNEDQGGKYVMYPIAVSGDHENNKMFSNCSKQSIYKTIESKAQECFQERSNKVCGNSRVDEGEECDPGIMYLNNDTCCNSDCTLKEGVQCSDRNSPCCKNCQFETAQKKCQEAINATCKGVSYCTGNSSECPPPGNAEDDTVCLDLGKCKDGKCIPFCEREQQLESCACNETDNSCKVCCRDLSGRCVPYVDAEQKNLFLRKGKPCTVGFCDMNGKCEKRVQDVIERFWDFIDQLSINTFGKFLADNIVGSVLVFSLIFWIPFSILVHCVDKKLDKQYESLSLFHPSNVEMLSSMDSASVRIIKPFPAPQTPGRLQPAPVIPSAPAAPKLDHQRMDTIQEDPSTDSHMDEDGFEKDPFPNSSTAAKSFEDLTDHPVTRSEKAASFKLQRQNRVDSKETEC
V-ATPase pHluor – regulators of yeast V-ATPase proton pumping, primary screen, pHLuorin cytosolic pH fluorescence; AID 504577, 2011; actives 0.37% (n = 350,000); S. cerevisiae; response, % at 10 µM; in the data active = response mostly above about 7.3%, no sharp cut-off; inactive = mostly below about 5.4%; also: actives read high
MPTP inh – mitochondrial permeability transition pore inhibitors, primary screen, biochemical, isolated mouse mitochondria, absorbance; Ca2+ swelling absorbance, 30 min; inhibition, % at 10 µM; actives 1.4% (n = 360,000); AID 602449, 2012;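 active = inhibition of 50% or more, scaled per plate between neutral and stimulator controls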
Lipid droplet – inhibitors of hepatocyte lipid droplet formation, primary screen, imaging, high-throughput imaging, BODIPY stain; inhibition, % at 6.5 µM; AML12 mouse hepatocytes, oleate lipid droplets; actives 0.4% (n = 240,000);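 active = lipid droplet intensity inhibited by at least 50%, with more than 500 cells counted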
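Test system: AML12 hepatocytes (mouse); reagent: oleate loading, 100 µM; dosing: one dose, 6.5 µM compound; incubation: overnight exposure; signal: fluorescence imaging, 20x objective, two fields per well; read-out basis: % inhibition of corrected integrated BODIPY droplet signal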
ADAM10 counter – ADAM10 inhibitors, counter-screen for ADAM17 exosite inhibitor project, biochemical, FRET, human ADAM10. actives 47% (n = 2,900). inhibition, % at 6.95 µM. shares compounds with ADAM17 inh. AID 743256, 2014. recombinant ADAM10, EDANS/DABCYL FRET peptide cleavage, 3 h;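 active = mean inhibition over the triplicate runs exceeds the activity threshold set in the earlier primary screen, cut at about 20% in these data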
ADAM17 confirm – ADAM17 inhibitors, hit retest, confirmation, biochemical, QFRET peptide cleavage; shares compounds with ADAM17 inh; recombinant ADAM17, EDANS/DABCYL QFRET peptide cleavage; inhibition, % at 6.95 µM; actives 65% (n = 2,900);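 active = mean inhibition across replicates above the hit cutoff set in the primary screen, cut at about 8.5% in these data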
Of the large screens only hits and unclear results are named; the others gave an inactive call (follow-up assays come after a bar, where shown). Shown are actives, neighbours in structure and some others; about 3.1% of the full set was active somewhere.

Cc1cc(C)cc(NC(=O)C(=O)NCCc2c[nH]c3ccccc23)c1	ADAM10 inh 27, ADAM17 inh 11 | ADAM10 counter 21 | ADAM17 confirm 11
COc1ccc(-n2c(=S)[nH]c3cc(C(=O)Nc4ccccc4OC)ccc3c2=O)c(OC)c1	ADAM17 inh 9.0 | ADAM10 counter 28.1 | ADAM17 confirm 12.3
O=C(/C=C/c1ccccc1O)c1ccc(Cl)cc1	ADAM17 inh 10.0 | ADAM10 counter inactive | ADAM17 confirm 9.4
CCc1ccc(CCNC(=O)OCCCN2CCC3(CCC(c4ccccc4)CC3)C2=O)cc1 (stereo unspecified)	ADAM17 inh 9.4 (no result: aDG glyco up, V-ATPase pHluor, MPTP inh, Lipid droplet) | ADAM10 counter 36.2 | ADAM17 confirm 15.4
Cc1ccc(CCNC(=O)CCCn2nc(C)c3c(C)n(-c4ccc(C)cc4)nc3c2=O)cc1	ADAM17 inh 11 | ADAM10 counter inactive | ADAM17 confirm inactive
CCOC(=O)c1cc2sccc2n1CC(=O)OC	none
O=C(CC1CCCC1)N1CC[C@H]2[C@H](CCCN2Cc2cc(F)cc(F)c2)C1	none (no result: aDG glyco up, V-ATPase pHluor, MPTP inh, Lipid droplet)
COc1cc(NC(=O)c2ccc(S(=O)(=O)N(C)c3ccccc3OC)cc2)cc(OC)c1	ADAM17 inh 9.4 (no result: Lipid droplet) | ADAM10 counter 24.7 | ADAM17 confirm 13.2
Brc1ccc(-c2nn3c(-c4ccccc4)nnc3s2)cc1	none (no result: aDG glyco up, V-ATPase pHluor, MPTP inh, Lipid droplet)
Cc1c(C2(O)CCCCC2)[nH]c2ccccc12	none (no result: aDG glyco up, V-ATPase pHluor, MPTP inh, Lipid droplet)
COC(=O)C1=C(C)N(Cc2cccc(C(F)(F)F)c2)C(=NCc2ccccc2C(F)(F)F)NC1c1cccc(F)c1 (stereo unspecified)	ADAM17 inh 9.6 (no result: aDG glyco up, V-ATPase pHluor, MPTP inh, Lipid droplet) | ADAM10 counter 20.6 | ADAM17 confirm 17.5
OCc1ccnc2c(O)cccc12	ADAM17 inh 8.9 (no result: Lipid droplet) | ADAM10 counter inactive | ADAM17 confirm inactive
OCCCn1c(C2CCCN2c2nc(-c3ccc(Cl)cc3)cs2)nc2cc(Cl)c(Cl)cc21 (stereo unspecified)	ADAM17 inh 9.1 (no result: Lipid droplet) | ADAM10 counter 26.9 | ADAM17 confirm 12.3
CN(CC(=O)Nc1ccc(Cl)c(C(F)(F)F)c1)C(=O)c1cccnc1Sc1ccccc1	ADAM17 inh 11.9 | ADAM10 counter 27.1 | ADAM17 confirm 9.7
C[C@H]1COc2c3ccc(I)cc3nn21	none (no result: aDG glyco up, V-ATPase pHluor, MPTP inh, Lipid droplet)
CC1(Cc2ccc(OC(F)(F)F)cc2)C(=O)Nc2c(Cl)ccc(Cl)c21 (stereo unspecified)	ADAM17 inh 9.7 (no result: V-ATPase pHluor, Lipid droplet) | ADAM10 counter 31 | ADAM17 confirm 15
CCc1ccc(OC(=O)Cc2ccc(OC)c(S(=O)(=O)N3CCOCC3)c2)cc1	none (no result: Lipid droplet)
C=CCNC(=O)Nc1ccc(F)c(Cl)c1	none
O=C(N/N=C/c1cccnc1)C1CCCN(S(=O)(=O)c2ccccc2)C1 (stereo unspecified)	ADAM17 inh 9.2 | ADAM10 counter inactive | ADAM17 confirm inactive
CC[C@@]1(C(=O)OC)N[C@H](CN(C)S(=O)(=O)c2ccc(-c3ccccc3)cc2)[C@@H]2C(=O)N(C)C(=O)[C@@H]21	ADAM17 inh 12.8 (no result: Lipid droplet) | ADAM10 counter inactive | ADAM17 confirm inactive
Cc1ccc(N2CCN(C(=O)C3CCC(=O)N(Cc4ccc(Cl)cc4)C3)CC2)c(C)c1 (stereo unspecified)	ADAM17 inh 8.8 | ADAM10 counter inactive | ADAM17 confirm inactive
COc1cccc(-c2nnc(SCC(=O)Nc3ccc(Oc4ccccc4)cc3)n2Cc2ccco2)c1	ADAM17 inh 9.1 (no result: aDG glyco up, V-ATPase pHluor, MPTP inh, Lipid droplet) | ADAM10 counter 27 | ADAM17 confirm 16
CCCCc1ccc2nc(NC(=O)c3ccco3)sc2c1	none (no result: aDG glyco up, V-ATPase pHluor, MPTP inh, Lipid droplet)
Cc1c(C(=O)NCc2ccccc2)oc2ccc(S(=O)(=O)N3CCC4(CC3)OCCO4)cc12	ADAM17 inh 9.6 | ADAM10 counter inactive | ADAM17 confirm inactive
CC1(Cc2ccc(OC(F)(F)F)cc2)C(=O)Nc2ccc(OC(F)(F)F)cc21 (stereo unspecified)	ADAM17 inh 11 (no result: V-ATPase pHluor, Lipid droplet) | ADAM10 counter 51 | ADAM17 confirm 25
Cc1cc(C)c(S(=O)(=O)N2CCCOC2CNC(=O)C(=O)NCCc2c[nH]c3ccccc23)c(C)c1 (stereo unspecified)	ADAM17 inh 8.6 | ADAM10 counter 20 | ADAM17 confirm 12
COc1ccc(Cl)cc1NC(=O)CN(C)C(=O)Cc1ccsc1	none (no result: Lipid droplet)
Cc1ccccc1C1c2[nH]c3ccccc3c2C[C@H]2C(=O)N(C3CCN(Cc4ccccc4)CC3)CC(=O)N12 (stereo partly specified)	ADAM17 inh 8.7 | ADAM10 counter 26.3 | ADAM17 confirm 14.2
Cc1n[nH]c(C)c1CCOc1ccc(C(C)C)cc1	none
C[C@@H]1CCCCO[C@H](CN(C)Cc2ccc(Cl)c(Cl)c2)[C@H](C)CN([C@@H](C)CO)C(=O)c2cc(NC(=O)Nc3ccc(F)cc3)ccc2O1	none (no result: Lipid droplet)
COc1ccc(-n2nnnc2SCC(=O)c2cccc(OC)c2)cc1	ADAM17 inh 10.3 | ADAM10 counter inactive | ADAM17 confirm inactive
CN(c1ccc(OCC(=O)OCC(=O)c2c(N)n(C)c(=O)n(C)c2=O)cc1)S(=O)(=O)c1ccc2ccccc2c1	ADAM17 inh 9.3 | ADAM10 counter 23 | ADAM17 confirm 10
C=CCN=C1NC(c2cccc(Cl)c2)C(C(=O)OC)=C(C)N1Cc1cccc(C(F)(F)F)c1 (stereo unspecified)	ADAM17 inh 10.0 (no result: aDG glyco up, V-ATPase pHluor, MPTP inh, Lipid droplet) | ADAM10 counter inactive | ADAM17 confirm inactive
O=C1N[C@@H](Cc2c[nH]c3ccccc23)COC(=O)[C@H](Cc2ccc(F)cc2)C/C=C\C[C@@H]1CC(=O)N(CCO)Cc1ccccc1	none (no result: Lipid droplet)
CCOCC(=O)NC(=O)N1C[C@H]2CON(C)[C@H]2C[C@H]1c1ccc(OC)cc1	none (no result: aDG glyco up, V-ATPase pHluor, MPTP inh, Lipid droplet)
COC(=O)C1CN(Cc2ccc(C)cc2)CCS(=O)(=O)N1Cc1cn(Cc2ccc(C)cc2)nn1 (stereo unspecified)	none (no result: aDG glyco up, V-ATPase pHluor, MPTP inh, Lipid droplet)
